From ChEMBL document CHEMBL1138494, “Human glucagon receptor antagonists with thiazole cores. A novel series with superior pharmacokinetic properties” (J Med Chem, 2009)
Active and inactive are the calls of the source. The rule behind the calls is not given here.

What was measured:
[1] = test system: Hepatocyte; assay: Inhibition of glucagon-stimulated glucose production in rat primary hepatocytes; type: functional, cell-based
[2] = Oral bioavailability in fasted Sprague-Dawley rat at 3.34 mg/kg by HTLC-MS/MS analysis; type: ADME, organism-based; conditions: in vivo
Outline: (§1)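 Separate intravenous and peroral dosing arms per compound, with plasma concentration followed against time. Oral bioavailability (F_po) is reported per compound together with the intravenous half-life and clearance. The dose used for each arm is listed per compound.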

[3] = Binding affinity to glucagon receptor in monkey liver membrane by membrane filter assay; type: cell membranes, Macaca mulatta
[4] = species: Homo sapiens; assay: Selectivity for human recombinant glucagon receptor over human GLP1R
[5] = biological target: T1, Glucagon receptor (Homo sapiens, UniProt P47871); assay: Displacement of [125I]porcine glucagon from human recombinant glucagon receptor expressed in BHK cells by scintillation proximity assay; type: cell-based
[6] = Clearance in fasted Sprague-Dawley rat at 1.66 mg/kg, iv and 3.34 mg/kg, po by HTLC-MS/MS analysis; type: ADME, organism-based; conditions: in vivo
Outline: (§2)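 Rats were dosed intravenously and perorally in separate arms, and plasma concentration-time profiles were obtained. Half-life was taken from the iv arm. Clearance, oral bioavailability, Cmax and Tmax were derived from the profiles.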

[7] = biological target: Glucagon receptor (Mus musculus, UniProt Q61606); assay: Binding affinity to glucagon receptor in mouse liver membrane by membrane filter assay; type: cell membranes
[8] = biological target: T1, Glucagon receptor; assay: Binding affinity to human recombinant glucagon receptor expressed in BHK cells by membrane filter assay; type: cell-based
[9] = biological target: T2, Gastric inhibitory polypeptide receptor (Homo sapiens, UniProt P48546); assay: Displacement of [125I]porcine GIP from human recombinant GIPR receptor expressed in BHK cells by scintillation proximity assay; type: cell-based
T2 sequence (P48546 whole entry): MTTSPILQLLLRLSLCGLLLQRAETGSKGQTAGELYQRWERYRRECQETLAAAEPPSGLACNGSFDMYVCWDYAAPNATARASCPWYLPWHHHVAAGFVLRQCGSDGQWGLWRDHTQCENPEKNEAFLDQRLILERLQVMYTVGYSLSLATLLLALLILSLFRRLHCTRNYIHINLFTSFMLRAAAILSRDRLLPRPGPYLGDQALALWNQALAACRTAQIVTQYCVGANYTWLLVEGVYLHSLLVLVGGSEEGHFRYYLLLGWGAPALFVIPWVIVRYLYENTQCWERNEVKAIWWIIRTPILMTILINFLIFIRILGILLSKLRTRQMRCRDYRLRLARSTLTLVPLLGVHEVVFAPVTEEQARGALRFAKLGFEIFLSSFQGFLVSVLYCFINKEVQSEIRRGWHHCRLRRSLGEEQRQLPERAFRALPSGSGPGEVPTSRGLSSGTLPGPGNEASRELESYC

[10] = biological target: Glucagon receptor (Rattus norvegicus, UniProt P30082); assay: Binding affinity to glucagon receptor in rat liver membrane by membrane filter assay; type: cell membranes
[11] = species: Homo sapiens; assay: Selectivity ratio of IC50 for human recombinant glucagon receptor to IC50 for human recombinant GIPR
Outline: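 Competition binding of compounds to recombinant human glucagon and GIP receptors on BHK cell membranes, run in parallel as a scintillation proximity assay and, for selected compounds, as a membrane filtration assay.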

[12] = biological target: T2, Gastric inhibitory polypeptide receptor; assay: Binding affinity to human recombinant GIPR expressed in BHK cells by membrane filter assay; type: cell-based
[13] = Half life in fasted Sprague-Dawley rat plasma at 1.66 mg/kg, iv by HTLC-MS/MS analysis; type: ADME, organism-based; design: dose 1.66 mg/kg, route intravenous; outline: as §2
[14] = Cmax in fasted Sprague-Dawley rat at 1.66 mg/kg, iv and 3.34 mg/kg, po by HTLC-MS/MS analysis; type: ADME, organism-based; conditions: in vivo; outline: as §2
[15] = Tmax in fasted Sprague-Dawley rat at 1.66 mg/kg, iv and 3.34 mg/kg, po by HTLC-MS/MS analysis; type: ADME, organism-based; conditions: in vivo
Outline: (§3)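 Plasma concentration–time profiles were recorded after separate intravenous and peroral dosing at the per-compound doses listed. T_max is reported in min alongside C_max (ng/mL), intravenous half-life and clearance ((mL/min)/kg).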

[16] = test system: Hepatocyte; assay: Inhibition of glucagon-stimulated glucose production in human primary hepatocytes preincubated for 10 mins before glucagon addition by NADH-linked hexokinase assay; type: functional, cell-based
Outline: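 Cultured primary human hepatocytes were preincubated with compound for 10 min, then glycogenolysis was induced with 5 nM glucagon for 60 min. Glucose in the medium was measured against basal glycogenolysis. Albumin was present in the assay medium. IC50 was calculated from four experiments, mean ± SEM.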

[17] = Half life in fasted Beagle dog at 0.25 mg/kg, iv; type: ADME, organism-based, Canis lupus familiaris; design: dose 0.25 mg/kg, route intravenous; conditions: in vivo
Outline: (§4)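 Dogs were dosed at 0.25 mg/kg iv and 0.5 mg/kg po, and plasma concentration was followed over time. Half-life came from the iv arm; clearance, Cmax and Tmax were also derived.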

[18] = Binding affinity to glucagon receptor in rabbit liver membrane by membrane filter assay; type: cell membranes, Oryctolagus cuniculus
[19] = Clearance in fasted Beagle dog at 0.25 mg/kg, iv and 0.5 mg/kg, po; type: ADME, organism-based, Canis lupus familiaris; conditions: in vivo; outline: as §4
[20] = Cmax in fasted Sprague-Dawley rat at 1.6 mg/kg, iv and 3.15 mg/kg, po by HTLC-MS/MS analysis; type: ADME, organism-based; conditions: in vivo; outline: as §2
[21] = Binding affinity to glucagon receptor in dog liver membrane by membrane filter assay; type: cell membranes, Canis lupus familiaris
[22] = Oral bioavailability in fasted Beagle dog at 0.5 mg/kg; type: ADME, organism-based, Canis lupus familiaris; conditions: in vivo; outline: as §1
[23] = Oral bioavailability in fasted Sprague-Dawley rat at 3.15 mg/kg by HTLC-MS/MS analysis; type: ADME, organism-based; conditions: in vivo; outline: as §1
[24] = Half life in fasted Sprague-Dawley rat plasma at 1.6 mg/kg, iv by HTLC-MS/MS analysis; type: ADME, organism-based; design: dose 1.6 mg/kg, route intravenous; outline: as §2
[25] = Tmax in fasted Beagle dog at 0.25 mg/kg, iv and 0.5 mg/kg, po; type: ADME, organism-based, Canis lupus familiaris; conditions: in vivo; outline: as §3
[26] = Cmax in fasted Beagle dog at 0.25 mg/kg, iv and 0.5 mg/kg, po; type: ADME, organism-based, Canis lupus familiaris; conditions: in vivo; outline: as §4
[27] = Clearance in fasted Sprague-Dawley rat at 1.6 mg/kg, iv and 3.15 mg/kg, po by HTLC-MS/MS analysis; type: ADME, organism-based; conditions: in vivo; outline: as §2
[28] = Tmax in fasted Sprague-Dawley rat at 1.6 mg/kg, iv and 3.15 mg/kg, po by HTLC-MS/MS analysis; type: ADME, organism-based; conditions: in vivo; outline: as §3
[29] = Binding affinity to glucagon receptor in pig liver membrane by membrane filter assay; type: cell membranes, Sus scrofa
[30] = Half life in fasted Sprague-Dawley rat plasma at 1.9 mg/kg, iv by HTLC-MS/MS analysis; type: ADME, organism-based; design: dose 1.9 mg/kg, route intravenous; outline: as §2
[31] = Tmax in fasted Sprague-Dawley rat at 1.9 mg/kg, iv and 3.7 mg/kg, po by HTLC-MS/MS analysis; type: ADME, organism-based; conditions: in vivo; outline: as §3
[32] = Cmax in fasted Sprague-Dawley rat at 1.9 mg/kg, iv and 3.7 mg/kg, po by HTLC-MS/MS analysis; type: ADME, organism-based; conditions: in vivo; outline: as §2
[33] = Oral bioavailability in fasted Sprague-Dawley rat at 3.7 mg/kg by HTLC-MS/MS analysis; type: ADME, organism-based; conditions: in vivo; outline: as §1
[34] = Clearance in fasted Sprague-Dawley rat at 1.9 mg/kg, iv and 3.7 mg/kg, po by HTLC-MS/MS analysis; type: ADME, organism-based; conditions: in vivo; outline: as §2

T1 sequence (P47871 whole entry): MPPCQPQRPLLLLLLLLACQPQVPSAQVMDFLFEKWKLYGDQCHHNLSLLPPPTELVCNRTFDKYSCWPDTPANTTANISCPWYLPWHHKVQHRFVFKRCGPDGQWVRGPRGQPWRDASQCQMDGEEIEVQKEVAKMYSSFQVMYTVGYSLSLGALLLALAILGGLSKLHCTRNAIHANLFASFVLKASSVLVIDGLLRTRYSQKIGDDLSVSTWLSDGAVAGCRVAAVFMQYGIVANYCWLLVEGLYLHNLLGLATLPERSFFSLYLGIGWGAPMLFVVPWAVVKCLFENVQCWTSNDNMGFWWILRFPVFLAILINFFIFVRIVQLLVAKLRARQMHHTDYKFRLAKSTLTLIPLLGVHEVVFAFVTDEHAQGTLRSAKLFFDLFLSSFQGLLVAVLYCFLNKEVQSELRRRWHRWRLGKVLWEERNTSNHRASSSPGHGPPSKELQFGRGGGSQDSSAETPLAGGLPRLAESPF
Sequence of Glucagon receptor (Rattus norvegicus, UniProt P30082) (P30082 whole entry): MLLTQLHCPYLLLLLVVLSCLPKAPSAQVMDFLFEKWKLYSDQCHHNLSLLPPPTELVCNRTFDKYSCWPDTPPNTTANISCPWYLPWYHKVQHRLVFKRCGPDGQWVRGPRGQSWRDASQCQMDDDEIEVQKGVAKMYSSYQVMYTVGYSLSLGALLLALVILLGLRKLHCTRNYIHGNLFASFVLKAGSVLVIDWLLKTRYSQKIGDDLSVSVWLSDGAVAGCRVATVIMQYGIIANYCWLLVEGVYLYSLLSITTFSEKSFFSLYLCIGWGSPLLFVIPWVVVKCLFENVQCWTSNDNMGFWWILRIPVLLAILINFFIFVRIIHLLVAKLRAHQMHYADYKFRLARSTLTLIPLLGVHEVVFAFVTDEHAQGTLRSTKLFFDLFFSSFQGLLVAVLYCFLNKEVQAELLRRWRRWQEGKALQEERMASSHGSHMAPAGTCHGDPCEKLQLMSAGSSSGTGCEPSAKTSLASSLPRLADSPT
Sequence of Glucagon receptor (Mus musculus, UniProt Q61606) (Q61606 whole entry): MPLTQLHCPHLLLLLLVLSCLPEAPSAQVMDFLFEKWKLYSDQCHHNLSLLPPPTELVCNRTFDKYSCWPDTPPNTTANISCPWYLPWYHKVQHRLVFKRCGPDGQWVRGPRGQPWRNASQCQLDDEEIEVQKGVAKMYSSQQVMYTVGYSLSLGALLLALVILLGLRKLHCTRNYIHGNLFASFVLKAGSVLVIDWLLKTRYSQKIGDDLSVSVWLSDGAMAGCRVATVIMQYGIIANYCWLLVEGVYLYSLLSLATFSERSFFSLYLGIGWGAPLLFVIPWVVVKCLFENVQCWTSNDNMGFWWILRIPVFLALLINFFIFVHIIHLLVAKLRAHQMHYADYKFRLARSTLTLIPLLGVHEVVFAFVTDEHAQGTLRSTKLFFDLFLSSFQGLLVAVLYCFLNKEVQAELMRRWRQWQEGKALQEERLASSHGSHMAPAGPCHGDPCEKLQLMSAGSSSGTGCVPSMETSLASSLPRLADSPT

SMILES	fold change (FC) [4]	IC50 [5] [nM]	IC50 [9] [nM]	fold change (FC) [11]	also measured
O=C(O)CCNC(=O)c1ccc(CN(c2ccc3c(c2)CCC3)c2nc(-c3ccc(OC(F)(F)F)cc3)cs2)cc1	> 50	85	950	5	inhibition [1]: inactive; bioavailability [2]: 87%; IC50 [3]: 94 nM; clearance [6]: 15 mL/min/kg; IC50 [7]: 680 nM; IC50 [8]: 96 nM; IC50 [10]: 4400 nM; IC50 [12]: 770 nM; half-life [13]: 1.02 h; Cmax [14]: 704 ng/mL; Tmax [15]: 4 h; IC50 [16]: 8600 nM
Cc1cc(N(Cc2ccc(C(=O)NCCC(=O)O)cc2)c2nc(-c3ccc(C(F)(F)F)cc3)cs2)ccc1C(C)C	> 50	119	633	5	IC50 [8]: 93 nM; IC50 [12]: 293 nM
O=C(O)CCNC(=O)c1ccc(CN(c2ccc3c(c2)CCCC3)c2nc(-c3ccc(Cl)c(Cl)c3)cs2)cc1	> 50	79	830	5	half-life [17]: 2.07 h; IC50 [18]: 1900 nM; clearance [19]: 1.44 mL/min/kg; Cmax [20]: 1180 ng/mL; inhibition [1]: inactive; IC50 [3]: 55 nM; IC50 [21]: 81 nM; bioavailability [22]: 92%; IC50 [7]: 452 nM; bioavailability [23]: 36%; IC50 [8]: 54 nM; half-life [24]: 1.73 h; IC50 [10]: 1600 nM; IC50 [12]: 390 nM; Tmax [25]: 0.85 h; Cmax [26]: 1190 ng/mL; clearance [27]: 5 mL/min/kg; Tmax [28]: 1 h; IC50 [29]: 3300 nM; IC50 [16]: 4000 nM
O=C(O)CCNC(=O)c1ccc(CN(c2ccc(SC(F)(F)F)cc2)c2nc(-c3ccc(C(F)(F)F)cc3)cs2)cc1	> 50	34	777	5	
CC(C)(C)c1ccc(-c2csc(N(Cc3ccc(C(=O)NCCC(=O)O)cc3)c3ccc(C4=CCCCC4)cc3)n2)cc1	> 50	118	721	5	Cmax [20]: 13 ng/mL; bioavailability [23]: 2%; half-life [24]: 0.5 h; clearance [27]: 39 mL/min/kg; Tmax [28]: 1.5 h
O=C(NC[C@@H](O)C(=O)O)c1ccc(CN(c2ccc3c(c2)CCC3)c2nc(-c3ccc(C(F)(F)F)cc3)cs2)cc1	> 50	261	> 1000	5	
O=C(O)CCNC(=O)c1ccc(CN(c2nc(-c3ccc(Cl)c(Cl)c3)cs2)C2CCCc3ccccc32)cc1 (stereo not given)	> 50	531	1110	5	
O=C(O)CCNC(=O)c1ccc(N(Cc2ccc3c(c2)Cc2ccccc2-3)c2nc(-c3ccc(Cl)cc3)cs2)cc1	> 50	93	555	5	IC50 [8]: 34 nM; IC50 [12]: 320 nM
O=C(O)CCNC(=O)c1ccc(CN(c2ccc(C3=CCCCC3)cc2)c2nc(-c3ccc(OC(F)(F)F)cc3)cs2)cc1	> 50	36	207	5	half-life [30]: 0.717 h; Tmax [31]: 1.5 h; Cmax [32]: 47 ng/mL; bioavailability [33]: 3%; clearance [34]: 34 mL/min/kg
O=C(O)CCNC(=O)c1ccc(CN(c2ccc3c(c2)CCC3)c2nc(-c3ccc(Cl)c(Cl)c3)cs2)cc1	> 50	99	638	5	
O=C(O)CCNC(=O)c1ccc(CN(c2ccc(C3=CCCCC3)cc2)c2nc(-c3ccccc3)cs2)cc1	> 50	130	389	5	half-life [30]: 0.617 h; Tmax [31]: 1.5 h; Cmax [32]: 94 ng/mL; bioavailability [33]: 5%; clearance [34]: 35 mL/min/kg
CC(C)(C)c1ccc(-c2csc(N(Cc3ccc(C(=O)NCCC(=O)O)cc3)c3ccc(C(C)(C)C)cc3)n2)cc1	> 50	315	729	5	
COc1ccccc1-c1csc(N(Cc2ccc(C(=O)NCCC(=O)O)cc2)c2ccc(SC(F)(F)F)cc2)n1	> 50	420	> 1000	5	
O=C(NC[C@@H](O)C(=O)O)c1ccc(CN(c2ccc3c(c2)CCC3)c2nc(-c3ccc(OC(F)(F)F)cc3)cs2)cc1	> 50	225	> 1000	5	
Cc1cc(N(Cc2ccc(C(=O)NCCC(=O)O)cc2)c2nc(-c3cc(C(F)(F)F)cc(C(F)(F)F)c3)cs2)ccc1C(C)C	> 50	131	584	5	
O=C(O)CCNC(=O)c1ccc(CN(c2ccc(C3=CCCCC3)cc2)c2nc(-c3ccc(Cl)cc3)c(-c3ccccc3)s2)cc1	> 50	86	1000	5	
